From PubChem BioAssay come the findings set out here.

Molecules are shown by their SMILES. Activity calls are given as the source filed them.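 How the source made its calls, unless noted: active means visual image review flags a hit and inhibition of aggregation exceeds 20%; inconclusive means visual hit but inhibition at or below 20%; inactive means no hit on visual image review.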

A short description of assay [1]: inhibitors of TNFa-induced NFkB p65 translocation, primary screen, imaging, HUVEC, MLSMR starter and 10KST1 sets (AID 438;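 active means inhibition above 20% together with a positive visual image hit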;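 further: compound added about 3h40 before a 20 min TNFalpha stimulation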;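 on inhibition: signal is the nuclear over cytoplasmic p65 intensity ratio per well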). As to conditions: HUVEC TNFa-induced p65 nuclear translocation; cell count: measured here: nuclei count (cytotoxicity indicator), at 2.08 µM; inhibition: at 2 µM, stronger effect = higher value, 0% TNFa-plus-vehicle, 100% no-TNFa wells.
Assay [2] in a line: inhibitors of mutant huntingtin aggregation, primary screen, imaging, exon1htt(103Q)mCFP cells, high-content imaging (AID 483).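 Further: compound exposure lasted 3 days before fixation.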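 On nuclei count: percent of the per-plate median nuclei count of sample wells.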 To be noted: exon1htt(103Q)mCFP cell line, aggregate imaging, at 2 µM; inhibition of aggregation: stronger effect = higher value; nuclei count: measured here: cell count, toxicity.
A short description of assay [3]: inhibitors of E-selectin induction by TNFa, primary screen, imaging, HUVEC, immunofluorescence, MLSMR starter and 10KST1 sets (AID 487;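 active means visually confirmed hit in the image check and inhibition above 20%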;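 on inhibition: signal is fraction of cell area covered by stained E-selectin grains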;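 on nuclei count: 100% = median nuclei count of all wells on the same plate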). To be noted: HUVEC TNFalpha-induced E-selectin immunofluorescence imaging, at 2 µM; inhibition: stronger effect = higher value; nuclei count: measured here: cell number, toxicity.
In assay [4] the target is Voltage-gated potassium channel subunit beta-2 (Rattus norvegicus) (UniProt P62483). Kind of assay: KvBeta enzyme negative modulators, primary screen, biochemical, NADPH fluorescence (AID 622;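 active means fluorescence slope higher than the sample average by over 3 SD, cut at about -0.22 in these data, passing the limit was not always enough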;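 further: slope of raw intensity against log time taken from 70 to 1610 s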). To be noted: recombinant KvBeta, 4-cyanobenzaldehyde reduction, at 10 µM, stronger effect = higher value.
Assay [5] has the same target. The assay can be described thus: KvBeta positive modulators, primary screen, biochemical, NADPH fluorescence (AID 623;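 active means NADPH fluorescence slope more negative than the mean of all samples by about 3 SD, 99.7% confidence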;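 further: fluorescence intensity change per second fitted from 20 to 320 s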). As to conditions: Recombinant KvBeta, NADPH fluorescence decrease slope, 10 min; at 10 µM; stronger effect = lower value.
In assay [6] the target is Muscarinic acetylcholine receptor M4 (Homo sapiens) (UniProt P08173). Kind of assay: compounds altering M4/GIRK thallium flux, either direction, primary screen, M4 allosteric agonist project, cell-based, HEK293 M4/GIRK, BTC-AM (AID 625;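 active means fluorescence slope after compound addition differing from the mean of all tested samples at 99.7% confidence, mostly higher but some lower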;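 further: thallium influx through GIRK channels coupled to M4 in HEK293 cells with BTC-AM dye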). As to conditions: at 10 µM, actives lie on both sides. An outline of the steps: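 Material: M4/GIRK1/GIRK2 stable HEK293 cell line. Medium: pH 7.3 thallium assay buffer. Dosing: single compound concentration, 10 µM final. Schedule: 1 h dye loading, 2 min kinetic read. Measured by: kinetic fluorescence with BTC-AM dye. Read-out: post-addition slope, 15–24 s, of baseline-normalized fluorescence. Benchmarks: carbachol and DMSO controls.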

Assay [7] in a line: inhibitors of Sendai virus-induced IRF3 signaling, primary screen, TLR/RLR signaling modifier project, cell-based, Sendai virus stimulus, luciferase, 10K MLSCN set (AID 602276;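 active means inhibition at or above 50% at 10 µM; inactive means inhibition below 50%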;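 further: firefly luciferase from ISG56 promoter only with Renilla not read in this screen; 0% = Sendai virus plus DMSO and 100% = medium plus DMSO without virus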). To be noted: HEK293 RL24 IRF3 luciferase reporter, at 10 µM, stronger effect = higher value.
The nature of assay [8]: inhibitors of poly I:C-induced TLR3 signaling, primary screen, cell-based, poly I:C stimulus, luciferase, 10K MLSCN set (AID 602277;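 active means inhibition of the reporter signal at or above 50%; inactive means inhibition below 50%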). To be noted: HEK293-TLR3 RL24 IRF3 luciferase reporter, at 10 µM, stronger effect = higher value.

Voltage-gated potassium channel subunit beta-2 (Rattus norvegicus), sequence (P62483 whole entry, looked up): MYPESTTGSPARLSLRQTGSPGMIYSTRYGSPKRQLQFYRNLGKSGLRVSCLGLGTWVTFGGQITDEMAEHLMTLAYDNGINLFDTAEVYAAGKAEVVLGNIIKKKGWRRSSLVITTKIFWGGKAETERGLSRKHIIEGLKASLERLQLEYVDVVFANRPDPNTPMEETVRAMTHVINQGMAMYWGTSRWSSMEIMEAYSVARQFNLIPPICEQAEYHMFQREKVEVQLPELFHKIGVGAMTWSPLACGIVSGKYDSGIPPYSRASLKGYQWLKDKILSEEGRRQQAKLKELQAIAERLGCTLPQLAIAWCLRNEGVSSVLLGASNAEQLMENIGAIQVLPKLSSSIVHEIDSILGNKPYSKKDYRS
Muscarinic acetylcholine receptor M4 (Homo sapiens), sequence (P08173 whole entry, looked up): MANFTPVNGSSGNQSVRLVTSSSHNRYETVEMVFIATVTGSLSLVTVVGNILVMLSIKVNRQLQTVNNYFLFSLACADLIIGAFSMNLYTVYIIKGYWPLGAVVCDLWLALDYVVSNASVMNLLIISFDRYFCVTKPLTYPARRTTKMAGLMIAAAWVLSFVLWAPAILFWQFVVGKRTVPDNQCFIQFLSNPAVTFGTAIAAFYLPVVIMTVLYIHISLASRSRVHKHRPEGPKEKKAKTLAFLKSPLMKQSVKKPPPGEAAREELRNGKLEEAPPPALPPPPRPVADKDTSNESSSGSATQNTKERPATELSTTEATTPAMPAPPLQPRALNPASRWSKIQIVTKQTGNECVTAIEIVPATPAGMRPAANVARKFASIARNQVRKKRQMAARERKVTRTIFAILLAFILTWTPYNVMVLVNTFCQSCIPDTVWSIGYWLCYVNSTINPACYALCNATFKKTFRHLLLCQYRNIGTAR

On to `CCCc1nn(CCc2ccccn2)c(N)c1CC`, for which the cell count in assay [1] came to 613. Also, the inhibition was -9.1% (inactive) in assay [1], -43.2% (inactive) in assay [3], 14.8% (inactive) in assay [7] and 21.5% (inactive) in assay [8]. The inhibition of aggregation in assay [2] is 7.2% (inactive). The figures for the nuclei count in assay [2] and in assay [3] were 105% and 140%, respectively. The fluorescence slope in assay [4] is -0.372 (inactive); in assay [6] it was 0.00633 (inactive). The NADPH fluorescence slope in assay [5] was 5.8e-05 (inactive).

In the case of `CC(Oc1ccccc1)C(=O)N1CCCc2ccccc21` (centres undefined), the cell count in assay [1] was 474. Also, the inhibition in assay [1] was 9.1% (inactive); in assay [3], -43.6% (inactive); in assay [7], 2.1% (inactive); in assay [8], 29.5% (inactive). In addition, in assay [2], the inhibition of aggregation was -2.8% (inactive). In addition, the nuclei count was 118% in assay [2] and 112% in assay [3]. For the same compound, the fluorescence slope in assay [4] is -0.239 (inactive); in assay [6], 0.00527 (inactive). For the same compound, the NADPH fluorescence slope in assay [5] is 1.4e-05 (inactive).

Take `c1ccc2c3nnc4n(c-3nc2c1)CCCS4`: in assay [1], the cell count came to 472. In addition, the inhibition in assay [1] is 4.1% (inactive); in assay [3], 17.9% (inactive); in assay [7], -12.6% (inactive); in assay [8], -19.6% (inactive). Moreover, the inhibition of aggregation in assay [2] was 0.4% (inactive). Further, the nuclei count in assay [2] is 101%; in assay [3], 112%. The values for the fluorescence slope in assay [4] and in assay [6] were -0.444 (inactive) and 0.00387 (inactive), respectively. The NADPH fluorescence slope in assay [5] is -2.5e-05 (inactive).

`O=C(Cn1ncc2ccccc21)N1CCN(c2cccc(C(F)(F)F)c2)CC1`: the cell count in assay [1] was 659. In addition, the inhibition in assay [1] is -5.8% (inactive); in assay [3] it was -16.1% (inactive); in assay [7], 12% (inactive); in assay [8], 21.1% (inactive). In assay [2], the inhibition of aggregation was 1.3% (inactive). In addition, the nuclei count in assay [2] was found to be 114%; in assay [3], 122%. Further, the fluorescence slope in assay [4] was -0.378 (inactive); in assay [6], 0.00602 (inactive). For the same compound, the NADPH fluorescence slope in assay [5] is -2.5e-05 (inactive).

On to `Cn1c(=O)c2c(nc(SCc3nn[nH]n3)n2Cc2ccccc2F)n(C)c1=O`, for which, in assay [1], the cell count was 481. For the same compound, the inhibition in assay [1] is -9.5% (inactive); in assay [3], -5.3% (inactive); in assay [7] it was 15% (inactive); in assay [8], 17.9% (inactive). For the same compound, the inhibition of aggregation in assay [2] was 13.9% (inactive). Further, the nuclei count came to 81.9% in assay [2] and 96.9% in assay [3]. Further, the fluorescence slope in assay [4] is -0.535 (inactive); in assay [6] it was 0.00622 (inactive). For the same compound, the NADPH fluorescence slope in assay [5] is 4.4e-06 (inactive).

In the case of `Cc1nn(-c2ccc(F)cc2)c2nc(N)c(C#N)c(-c3cccs3)c12`, the cell count in assay [1] was 483. Besides, the inhibition was 5.7% (inactive) in assay [1], -126% (inactive) in assay [3], 12.4% (inactive) in assay [7] and 20.7% (inactive) in assay [8]. For the same compound, the inhibition of aggregation in assay [2] was 3% (inactive). For the same compound, the nuclei count came to 81.1% in assay [2] and 160% in assay [3]. In addition, the fluorescence slope in assay [4] is -0.437 (inactive); in assay [6] it was 0.00193 (inactive). In addition, the NADPH fluorescence slope in assay [5] was -1.4e-05 (inactive).

Consider `CCOC(=O)Nc1cc(OCC)c(NC(=O)C2CC2)cc1OCC`, for which the cell count in assay [1] is 589. Moreover, the inhibition is -12.9% (inactive) in assay [1], -52.7% (inactive) in assay [3], 3.59% (inactive) in assay [7] and 11.8% (inactive) in assay [8]. In addition, the inhibition of aggregation in assay [2] was -15% (inactive). Also, the nuclei count stood at 117% in assay [2] and 119% in assay [3]. The fluorescence slope was -0.439 (inactive) in assay [4] and 0.00711 (inactive) in assay [6]. In addition, in assay [5], the NADPH fluorescence slope was -4.7e-05 (inactive).

Consider `Cc1nc(NCCNC(=O)c2ccco2)c2c(C)c(C)sc2n1`, for which, in assay [1], the cell count worked out at 803. Also, the inhibition in assay [1] was -4.2% (inactive); in assay [3], -34.1% (inactive); in assay [7] it was 12.1% (inactive); in assay [8] it was 6.83% (inactive). Moreover, in assay [2], the inhibition of aggregation was -8.7% (inactive). Moreover, the nuclei count in assay [2] worked out at 136%; in assay [3], 117%. For the same compound, the results for the fluorescence slope in assay [4] and in assay [6] were -0.548 (inactive) and 0.00498 (inactive), respectively. The NADPH fluorescence slope in assay [5] was 1.6e-05 (inactive).

Regarding `Cc1ccc(S(=O)(=O)NCCc2ccncc2)cc1`, in assay [1], the cell count turned out to be 560. For the same compound, the inhibition in assay [1] was -1.9% (inactive); in assay [3] it was -47.2% (inactive); in assay [7], 7.81% (inactive); in assay [8] it was 17.1% (inactive). Further, the inhibition of aggregation in assay [2] is 6.8% (inactive). Besides, the nuclei count amounted to 92.8% in assay [2] and 106% in assay [3]. Besides, the figures for the fluorescence slope in assay [4] and in assay [6] were -0.578 (inactive) and 0.00601 (inactive), respectively. Besides, the NADPH fluorescence slope in assay [5] is -5.6e-05 (inactive).

Regarding `O=c1c2cn[nH]c2nc(SCc2ccc3c(c2)OCCO3)n1-c1ccccc1`, the cell count in assay [1] came to 488. Besides, the inhibition in assay [1] is 15.8% (inactive); in assay [3], -27.1% (inactive); in assay [7], 7.97% (inactive); in assay [8], 9.23% (inactive). For the same compound, the inhibition of aggregation in assay [2] was 4.8% (inactive). Besides, the nuclei count came to 112% in assay [2] and 107% in assay [3]. The fluorescence slope was -0.508 (inactive) in assay [4] and 0.0074 (inactive) in assay [6]. Further, the NADPH fluorescence slope in assay [5] is 1.3e-05 (inactive).

Consider `Cc1ccc(F)cc1NC(=O)Cc1nn(C)c(=O)c2ccccc12`, for which the cell count in assay [1] turned out to be 247. Also, the inhibition in assay [1] is 0.9% (inactive); in assay [3], 17.2% (inactive); in assay [7], 7.41% (inactive); in assay [8], -19% (inactive). The inhibition of aggregation in assay [2] is 4.8% (inactive). For the same compound, the results for the nuclei count in assay [2] and in assay [3] were 93.3% and 102%, respectively. Besides, the fluorescence slope was -0.555 (inactive) in assay [4] and 0.00476 (inactive) in assay [6]. Moreover, the NADPH fluorescence slope in assay [5] was -2.8e-05 (inactive).

Take `O=C(c1ccco1)N1CCN(C(=O)c2ccc(Cn3cc(Br)cn3)o2)CC1`: in assay [1], the cell count came out at 371. The inhibition in assay [1] is 2.6% (inactive); in assay [3] it was -21.6% (inactive); in assay [7], 13.3% (inactive); in assay [8], 12.9% (inactive). The inhibition of aggregation in assay [2] is 9.6% (inactive). Besides, the nuclei count in assay [2] worked out at 102%; in assay [3] it was 105%. Besides, the fluorescence slope was -0.456 (inactive) in assay [4] and 0.00591 (inactive) in assay [6]. Further, the NADPH fluorescence slope in assay [5] is -4.2e-05 (inactive).

For the compound `COc1ccc(CN(C(=O)CNC(=O)c2ccco2)C(C(=O)NC2CCCC2)c2ccco2)cc1` (centres undefined), the cell count in assay [1] was found to be 510. Also, the inhibition is 7.2% (inactive) in assay [1], -62.9% (inactive) in assay [3], -14.2% (inactive) in assay [7] and -26.3% (inactive) in assay [8]. In assay [2], the inhibition of aggregation was 3.1% (inactive). Besides, the values for the nuclei count in assay [2] and in assay [3] were 105% and 123%, respectively. Moreover, the results for the fluorescence slope in assay [4] and in assay [6] were -0.592 (inactive) and 0.00679 (inactive), respectively. The NADPH fluorescence slope in assay [5] was -1.6e-05 (inactive).

On to `CCS(=O)(=O)c1nc2ccccc2n1CC(=O)N1CCOCC1`, for which the cell count in assay [1] worked out at 581. The inhibition in assay [1] was -4.1% (inactive); in assay [3], -85.4% (inactive); in assay [7], 16.1% (inactive); in assay [8], 10.7% (inactive). The inhibition of aggregation in assay [2] is -22.2% (inactive). The nuclei count in assay [2] stood at 95.9%; in assay [3] it was 98.1%. Moreover, the fluorescence slope in assay [4] is -0.589 (inactive); in assay [6], 0.00736 (inactive). Besides, the NADPH fluorescence slope in assay [5] is -3e-05 (inactive).
